Measured values taken from PMC5677758 (Journal of the American Chemical Society, 2017).

Target: T1, GBA3 (Homo sapiens, UniProt Q9H227)
T1 sequence (Q9H227 1-469): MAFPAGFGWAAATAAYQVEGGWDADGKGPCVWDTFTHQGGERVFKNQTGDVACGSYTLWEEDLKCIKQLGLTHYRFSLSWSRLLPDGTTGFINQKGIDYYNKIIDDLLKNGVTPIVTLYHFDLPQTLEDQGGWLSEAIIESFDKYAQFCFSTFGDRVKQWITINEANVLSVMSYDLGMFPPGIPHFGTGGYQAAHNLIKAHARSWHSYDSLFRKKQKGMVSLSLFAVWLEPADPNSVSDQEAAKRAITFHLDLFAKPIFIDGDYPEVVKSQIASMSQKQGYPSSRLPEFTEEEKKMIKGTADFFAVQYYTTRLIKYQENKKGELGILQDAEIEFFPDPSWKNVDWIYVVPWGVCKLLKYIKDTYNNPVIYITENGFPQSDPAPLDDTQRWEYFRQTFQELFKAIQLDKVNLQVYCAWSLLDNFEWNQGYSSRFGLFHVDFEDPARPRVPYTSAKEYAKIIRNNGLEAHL
Test: GBA3 in vitro assay, homogenates of HEK293T overexpressing GBA3
Format: biochemical
Summary of the method: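 Lysate from HEK293T cells stably overexpressing human GBA3 was pretreated 30 min with 1 mM conduritol β epoxide to block GBA1. Assay in 100 mM Hepes pH 7.0 with 0.1% BSA for 1 h, with 0.05–5 mM 4MU-β-D-glucopyranoside plus inhibitor and no inhibitor preincubation. […] Duplicates; Ki from curve fit.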

- Ki: > 1000 µM
Structure (SMILES): CCCCN1C[C@H](O)[C@@H](O)[C@H](O)[C@H]1CO [compound 1, N-butyldeoxynojirimycin]
